This note sets out measurements from ChEMBL document CHEMBL1157834, “Structure-activity relationships of carbocyclic 6-benzylthioinosine analogues as subversive substrates of Toxoplasma gondii adenosine kinase” (Bioorg Med Chem, 2010).

In test [1] the target is T1, Adenosine kinase (Toxoplasma gondii, UniProt Q9TVW2).
T1 sequence (Q9TVW2 whole entry): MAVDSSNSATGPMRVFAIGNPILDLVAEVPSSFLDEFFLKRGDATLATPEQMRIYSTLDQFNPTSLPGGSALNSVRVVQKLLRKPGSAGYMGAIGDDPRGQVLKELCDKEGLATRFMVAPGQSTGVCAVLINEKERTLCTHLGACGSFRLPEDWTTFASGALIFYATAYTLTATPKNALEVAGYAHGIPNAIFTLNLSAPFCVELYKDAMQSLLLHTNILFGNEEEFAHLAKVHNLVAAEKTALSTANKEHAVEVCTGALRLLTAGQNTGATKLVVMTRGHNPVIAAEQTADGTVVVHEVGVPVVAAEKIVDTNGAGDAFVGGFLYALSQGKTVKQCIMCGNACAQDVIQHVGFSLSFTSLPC
Put plainly: Binding affinity to Toxoplasma gondii adenosine kinase after 20 mins by radioactivity method. An outline of the steps:
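Purified cloned T. gondii adenosine kinase in 50 mM Tris–Cl pH 7.4 with 2.5 mM ATP, 5 mM MgCl₂, 5 mM creatine phosphate, creatine kinase and [8-¹⁴C]adenosine (55 Ci/mol), with or without varied compound, at 37 °C under linear conditions. Stopped by boiling; adenosine and AMP separated by TLC (CHCl₃/MeOH/AcOH 102:12:6) and radioactivity quantified. Apparent Ki taken as apparent Km. ≥2 experiments in triplicate.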

The species named for test [2] is Homo sapiens. Put plainly: Cytotoxicity against uninfected human CRL1634 cells assessed as cell viability at 5 uM after 48 hrs by MTT assay.
For test [3], the system named is Toxoplasma gondii. Put plainly: Antimicrobial activity against wild-type Toxoplasma gondii RH infected in human CRL1634 cells assessed as intracellular parasite survival at 50 uM after 18 hrs by [5,6-[…]]uracil-based scintillation counting. In kind it is functional. The method, boiled down: (§1)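 Confluent human foreskin fibroblasts (≤20 passages, RPMI-1640) plated ~5×10⁵/well for 24 h at 37 °C, 5% CO₂. Infected with isolated tachyzoites in 3% FBS medium, 1 parasite/cell, for 1 h, then washed with 10% FBS medium. Compounds in 50% ethanol added to 0–50 µM (final ethanol 2.5%). After 18 h, drug-free medium with [5,6-³H]uracil (5 µCi/mL) for 6 h. TCA precipitates collected on glass-fiber filters and counted by scintillation. Growth taken as % uptake of treated vs untreated; ≥2 experiments in triplicate.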

Test [4] has as its system Toxoplasma gondii. Put plainly: Antimicrobial activity against adenosine kinase deficient Toxoplasma gondii TgAK-3 infected in human CRL1634 cells assessed as intracellular parasite survival at 5 uM after 18 hrs by [5,6-[…]]uracil-based scintillation counting. In kind it is functional. The method, boiled down: as §1
The test system of test [5] is Toxoplasma gondii. Put plainly: Antimicrobial activity against Toxoplasma gondii infected in human CRL1634 cells assessed as intracellular parasite survival at 25 uM after 18 hrs by [5,6-[…]]uracil-based scintillation counting. Format: functional. An outline of the steps:
as §1

Test [6] has as its system Toxoplasma gondii. Put plainly: Antimicrobial activity against wild-type Toxoplasma gondii RH infected in human CRL1634 cells assessed as intracellular parasite survival at 25 uM after 18 hrs by [5,6-[…]]uracil-based scintillation counting. Format: functional. An outline of the steps:
as §1

Test [7] concerns Toxoplasma gondii. Put plainly: Antimicrobial activity against adenosine kinase deficient Toxoplasma gondii TgAK-3 infected in human CRL1634 cells assessed as intracellular parasite survival at 50 uM after 18 hrs by [5,6-[…]]uracil-based scintillation counting. In kind it is functional. The method, boiled down: as §1
For test [8], the target named is T2, Adenosine kinase (Toxoplasma gondii) (UniProt Q9TVW2).
T2 sequence (whole entry): T1 sequence (Q9TVW2 whole entry)
Put plainly: Ratio of Km for carbocyclic 6-benzylthioinosine to Km for drug for binding affinity to Toxoplasma gondii adenosine kinase after 20 mins by radioactivity method.

For test [9], the system named is Toxoplasma gondii (RH strain). Put plainly: Activity against Toxoplasma gondii RH in human CRL1634 cells after 18 hrs by [5,6-3H]uracil incorporation assay.
Test [10] concerns Toxoplasma gondii. Put plainly: Antimicrobial activity against adenosine kinase deficient Toxoplasma gondii TgAK-3 infected in human CRL1634 cells assessed as intracellular parasite survival at 10 uM after 18 hrs by [5,6-[…]]uracil-based scintillation counting. In kind it is functional. An outline of the steps: as §1
For test [11], the species on record is Homo sapiens. Put plainly: Cytotoxicity against uninfected human CRL1634 cells assessed as cell viability at 10 uM after 48 hrs by MTT assay. On the technique in general: Tetrazolium assays rely on reduction of a dye to a coloured formazan, in cell work by metabolically active cells.
The subject of test [12] is Toxoplasma gondii. Put plainly: Antimicrobial activity against wild-type Toxoplasma gondii RH infected in human CRL1634 cells assessed as intracellular parasite survival at 5 uM after 18 hrs by [5,6-[…]]uracil-based scintillation counting. Format: functional. The method, boiled down:
as §1

Test [13] deals with Toxoplasma gondii. Put plainly: Antimicrobial activity against wild-type Toxoplasma gondii RH infected in human CRL1634 cells assessed as intracellular parasite survival at 10 uM after 18 hrs by [5,6-[…]]uracil-based scintillation counting. In kind it is functional. The method, boiled down:
as §1

Test [14] has as its system Toxoplasma gondii. Put plainly: Antimicrobial activity against adenosine kinase deficient Toxoplasma gondii TgAK-3 infected in human CRL1634 cells assessed as intracellular parasite survival at 25 uM after 18 hrs by [5,6-[…]]uracil-based scintillation counting. Format: functional. The method, boiled down: as §1

By Ki is commonly meant a dissociation constant, usually derived from enzyme kinetics or from competition with a known ligand. On to `OC[C@H]1C[C@@H](n2cnc3c(SCc4ccccc4)ncnc32)[C@H](O)[C@@H]1O`, for which the Ki in [1] worked out at 105 µM.
Consider `OC[C@H]1C[C@@H](n2cnc3c(SCc4ccc(F)cc4)ncnc32)[C@H](O)[C@@H]1O`, for which the Ki in [1] amounted to 31.9 µM.
One may read the IC50 as the concentration needed to halve the response being measured. A high value points to a need for much substance. For `Cc1ccc(CSc2ncnc3c2ncn3[C@@H]2C[C@H](CO)[C@@H](O)[C@H]2O)cc1`, the Activity in test [2] is 100%; in test [3], 0%; in test [4], 99%; in [5], 100%; in [6], 0%; in test [7], 100%. The Activity in test [10] is 100%; in [11] it was 100%; in test [12], 43%; in test [13] it was 2.5%; in [14], 100%. Further, in [8], the Ratio stood at 14. This compound had an IC50 in test [9] of 11.9 µM. For the same compound, the Ki in [1] was 7.5 µM.
For the compound `OC[C@H]1C[C@@H](n2cnc3c(SCc4cccc(C(F)(F)F)c4)ncnc32)[C@H](O)[C@@H]1O`, in test [1], the Ki was 22.2 µM.
`CCc1nc(N)nc(N)c1-c1ccc(Cl)cc1` [PYRIMETHAMINE]: the Activity in [2] turned out to be 101%; in test [3], 23%; in test [5], 108%; in [6], 25%; in test [11], 100%; in test [12], 99%. The Activity in [13] amounted to 55%. This compound gave an IC50 in test [9] of 16.1 µM.
`Cc1ccccc1CSc1ncnc2c1ncn2[C@@H]1C[C@H](CO)[C@@H](O)[C@H]1O`: in test [1], the Ki was determined as 24.9 µM.
Still for that read-out and setting: as for `OC[C@H]1C[C@@H](n2cnc3c(SCc4ccccc4Cl)ncnc32)[C@H](O)[C@@H]1O`, the figure is 24.2 µM.
Still for that read-out and setting: as for `OC[C@H]1C[C@@H](n2cnc3c(SCc4c(F)cccc4Cl)ncnc32)[C@H](O)[C@@H]1O`, the figure is 31.3 µM; as for `COc1ccc(CSc2ncnc3c2ncn3[C@@H]2C[C@H](CO)[C@@H](O)[C@H]2O)cc1`, 62 µM.
Turning to `OC[C@H]1C[C@@H](n2cnc3c(SCc4ccc(OC(F)(F)F)cc4)ncnc32)[C@H](O)[C@@H]1O`, the Ki in test [1] worked out at 65.5 µM.
For `Nc1ccc(S(=O)(=O)Nc2ncccn2)cc1` [SULFADIAZINE], the Activity in test [2] was determined as 98%; in [3] it was 46%; in [5], 100%; in test [6], 53%; in test [11] it was 100%; in [12], 93%. Further, the Activity in test [13] is on record as 58%. This compound showed an IC50 in test [9] of 27.3 µM.
Turning to `OC[C@H]1C[C@@H](n2cnc3c(SCc4ccc(Cl)cc4)ncnc32)[C@H](O)[C@@H]1O`, the Activity in test [2] stood at 100%; in test [3] it was 0%; in test [4], 100%; in test [5] it was 100%; in [6], 0%; in test [7], 100%. The Activity in [10] was 100%; in [11] it was 100%; in test [12], 73%; in test [13], 12%; in [14] it was 100%. The midpoint of inhibition in test [9], the IC50, lay at 14.5 µM. For the same compound, the Ki in test [1] came to 15.6 µM.
Take `OC[C@H]1C[C@@H](n2cnc3c(SCc4ccccc4F)ncnc32)[C@H](O)[C@@H]1O`: in test [1], the Ki was found to be 54.8 µM.
Consider `Cc1cc(C)c(CSc2ncnc3c2ncn3[C@@H]2C[C@H](CO)[C@@H](O)[C@H]2O)c(C)c1`, for which the Ki in [1] came out at 63.1 µM.
On the same count and under the same terms, under `CS(=O)(=O)c1ccc(CSc2ncnc3c2ncn3[C@@H]2C[C@H](CO)[C@@H](O)[C@H]2O)cc1` stands 73.7 µM; under `OC[C@H]1C[C@@H](n2cnc3c(SCc4ccc(Cl)c(Cl)c4)ncnc32)[C@H](O)[C@@H]1O`, 16.8 µM.
Same read-out and setting: under `N#Cc1ccc(CSc2ncnc3c2ncn3[C@@H]2C[C@H](CO)[C@@H](O)[C@H]2O)cc1` stands 129 µM; under `COC(=O)c1ccc(CSc2ncnc3c2ncn3[C@@H]2C[C@H](CO)[C@@H](O)[C@H]2O)cc1`, 40.9 µM; under `OC[C@H]1C[C@@H](n2cnc3c(SCc4ccc(Cl)cc4Cl)ncnc32)[C@H](O)[C@@H]1O`, 60.7 µM.
Consider `O=[N+]([O-])c1cccc(CSc2ncnc3c2ncn3[C@@H]2C[C@H](CO)[C@@H](O)[C@H]2O)c1`, for which, in test [1], the Ki stood at 26.6 µM.
Regarding `Cc1cccc(CSc2ncnc3c2ncn3[C@@H]2C[C@H](CO)[C@@H](O)[C@H]2O)c1`, the Ki in [1] came out at 26.8 µM.
Take `O=[N+]([O-])c1ccc(CSc2ncnc3c2ncn3[C@@H]2C[C@H](CO)[C@@H](O)[C@H]2O)cc1`: in test [1], the Ki came out at 94.1 µM.
Take `OC[C@H]1C[C@@H](n2cnc3c(SCc4ccc(Br)cc4)ncnc32)[C@H](O)[C@@H]1O`: the Ki in test [1] is 21.1 µM.
As for `OC[C@H]1O[C@@H](n2cnc3c(SCc4ccccc4)ncnc32)[C@H](O)[C@@H]1O` [6-BENZYLTHIOINOSINE], the Ki in test [1] was 14.3 µM.
